Fewer inactive variants are shown than the library holds.
B1: tRNA (parent)
chain: GUUCCGUUGGCGUAAUGGUAACGCGUCUCCCUCCUAAGGAGAAGACUGCGGGUUCGAGUCCCGUACGGAACG

Variants of: B1
Assay: yeast fitness relative to wild type (ratio to wild type); higher = fitter; tRNA-Arg(CCU), competitive growth, 37 C, YPD
Method in brief: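 Amplicons of the tRNA-Arg(CCU) gene were sequenced, 100-nucleotide paired-end, from the start population and from each end population of a pooled yeast competition. The competition, in six parallel replicates, lasted 24 hours in YPD at 37°C. Fitness relative to wild type was calculated from changes in genotype frequencies. Genotypes had to have ≥ 100 starting reads, and estimates < 0.5 were set to 0.5.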

Variant	yeast fitness
GUUCCGUUGGCGUAAUGGUAACGCGUCUCCCUCCUUUGGAGAAGUCUGCGGGUUCGAGUCCCGUGCGGAACG [A36U A37U A45U A65G]	≤ 0.5
GUUCCGUUGGCGUAAUGGUAACGCGUCUCCCUCCUUAGGAGUAGACUGUGGGUUCGAGUCCCGUACGGAACG [A36U A42U C49U]	0.576
GUUCCGUUGGCGUAAUGGUAACGCGUCUCCCUCCUUGGGCGAAGACUGCGGGUUCGAGUCCCGUAUGGAACG [A36U A37G A40C C66U]	0.636
GUUCCGUUGGCGUAAUGGUAACGCGUCUCCCUCCUGAGGAGAAGACUGCGGGAUCGAGUCCAGUACGGAACG [A36G U53A C62A]	≤ 0.5
GUUCCGUUGGCGUAAUGGUAACGCGUCUCCCUCCUGAGGAGAAGACUGCGGGUUCGAGUCCCGUACUGAACG [A36G G67U]	0.901
GUUCCGUUGGCGUAAUGGUAACGCGUCUCCCUCCUGAGGAGAAGACUGCGGGUUCGAGUCCCGUACAGAACG [A36G G67A]	0.864
GUUCCGUUGGCGUAAUGGUAACGCGUCUCCCUCCUUAGGAGAGGACUGCGGGUUCGAGUCCCGUACGGAACG [A36U A43G]	0.745
GUUCCGUUGGCGUAAUGGUAACGCGUCUCCCUCCUUAGGAGACGACUGCGGGUUCGAGUCCCGUACGGAACG [A36U A43C]	0.569
GUUCCGUUGGCGUAAUGGUAACGCGUCUCCCUCCUUCGGAGAAGACUGCGGGUUCGAGUCCCGUACGGAGCG [A36U A37C A70G]	≤ 0.5
GUUCCGUUGGCGUAAUGGUAACGCGUCUCCCUCCUUAGGCGAAGUCUGCGGGUUCGAGUCCGAUACGGAACG [A36U A40C A45U C62G G63A]	≤ 0.5
GUUCCGUUGGCGUAAUGGUAACGCGUCUCCCUCCUUAGGAGAAGACUGGGGGUUCGAGUCCCGUACGGUACG [A36U C49G A69U]	≤ 0.5
GUUCCGUUGGCGUAAUGGUAACGCGUCUCCCUCCUUAGGUGAACACUGCGGGUUCGAGUUCCGUACGGAACG [A36U A40U G44C C60U]	≤ 0.5
GUUCCGUUGGCGUAAUGGUAACGCGUCUCCCUCCUGAGGAGAAGACUGCGGGUACGAGUCCUGUACGGAACG [A36G U54A C62U]	≤ 0.5
GUUCCGUUGGCGUAAUGGUAACGCGUCUCCCUCCUUAGGAGAAGACUGCGGGUUCGAGUCCCGUACGGAGCG [A36U A70G]	0.607
GUUCCGUUGGCGUAAUGGUAACGCGUCUCCCUCCUUAGGAGAAGACUGCGGGUUCGAGUCCCGUACGGACCG [A36U A70C]	0.799
GUUCCGUUGGCGUAAUGGUAACGCGUCUCCCUCCUGAGGAGAAGACUGCGGGUUCGAGCCCCGUACGGUACG [A36G U59C A69U]	0.783
GUUCCGUUGGCGUAAUGGUAACGCGUCUCCCUCCUUAGGAGAAGACUGAGGGUUCGAGUCCCGUACGGUACG [A36U C49A A69U]	0.565
GUUCCGUUGGCGUAAUGGUAACGCGUCUCCCUCCUGAGGAGAAGACUGCGGGUUCGAGACCCGUCCGGACCG [A36G U59A A65C A70C]	≤ 0.5
GUUCCGUUGGCGUAAUGGUAACGCGUCUCCCUCCUUAGGUGAAGACUGCGGGUUCGAGUCCCGUCUGGAACG [A36U A40U A65C C66U]	≤ 0.5

Variant	yeast fitness
GUUCCGUUGGCGUAAUGGUAACGCGUCUCCCUCCUGAGGAGAAGACUGCGGGUUCGAGUCCCAUACGGAACG [A36G G63A]	0.944
GUUCCGUUGGCGUAAUGGUAACGCGUCUCCCUCCUGAGGAGAAGACUGCGGGUUCGAGUCCCCUACGGAACG [A36G G63C]	0.724
GUUCCGUUGGCGUAAUGGUAACGCGUCUCCCUCCUUGGGCGAAGACUGCGGGUUCGAGUCCCGUACGGAACG [A36U A37G A40C]	≤ 0.5
GUUCCGUUGGCGUAAUGGUAACGCGUCUCCCUCCUGAGGAGAAGACUCCGGGUUCGAGUCCCGUACGGAACG [A36G G48C]	0.905
GUUCCGUUGGCGUAAUGGUAACGCGUCUCCCUCCUUAGGAGAAGACUGCGGGUUCGAGUACCGUACGGAUCG [A36U C60A A70U]	≤ 0.5
GUUCCGUUGGCGUAAUGGUAACGCGUCUCCCUCCUGAGGAGAAGACUGCGGGUUCGAGUCCCGUACGCUACG [A36G G68C A69U]	0.547
GUUCCGUUGGCGUAAUGGUAACGCGUCUCCCUCCUGAGGAGAAGACUGCGGCUUCGAGUCCCGUACGGAACG [A36G G52C]	0.674
GUUCCGUUGGCGUAAUGGUAACGCGUCUCCCUCCUGAGGAGAAGACUGCGGAUUCGAGUCCCGUACGGAACG [A36G G52A]	0.744
GUUCCGUUGGCGUAAUGGUAACGCGUCUCCCUCCUGAGGAGAAGACUGCGGGUUCGAGUCCCAUACGGUACG [A36G G63A A69U]	0.688
GUUCCGUUGGCGUAAUGGUAACGCGUCUCCCUCCUUAGGAGAAGACUGUGGGUCCGAGUCCCGUACGGAACG [A36U C49U U54C]	≤ 0.5
GUUCCGUUGGCGUAAUGGUAACGCGUCUCCCUCCUUAGGAGAAGACUGCGGGUUCGAGUCCCGUACGGAACG [A36U]	0.714
GUUCCGUUGGCGUAAUGGUAACGCGUCUCCCUCCUUAGGAGUAGACUGUGGGUUCGAGUCCCGUACGGCACG [A36U A42U C49U A69C]	≤ 0.5
GUUCCGUUGGCGUAAUGGUAACGCGUCUCCCUCCUUAGGAGAAGACUGCGGGUUCGGGUCCCCUACGGAACG [A36U A57G G63C]	0.563
GUUCCGUUGGCGUAAUGGUAACGCGUCUCCCUCCUUAGGAGAAGUCUGCGGGUUCGUGUCCCGUACGGAACG [A36U A45U A57U]	≤ 0.5
GUUCCGUUGGCGUAAUGGUAACGCGUCUCCCUCCUUAGGAGAAGACUGGGGCUUCGAGUCCCGUACGGAACG [A36U C49G G52C]	≤ 0.5
GUUCCGUUGGCGUAAUGGUAACGCGUCUCCCUCCUGAGGAGAAGACAGCGGGUUCGAGUCCCGUACGGCACG [A36G U47A A69C]	0.68
GUUCCGUUGGCGUAAUGGUAACGCGUCUCCCUCCUUAGGAGAAGACUGGGGGUACGCGUCCCGUACGAAACG [A36U C49G U54A A57C G68A]	≤ 0.5
GUUCCGUUGGCGUAAUGGUAACGCGUCUCCCUCCUUAGGAGAAGGCUGCGGGUUCGAGUCCCGUAUGGAGCG [A36U A45G C66U A70G]	≤ 0.5
GUUCCGUUGGCGUAAUGGUAACGCGUCUCCCUCCUUAGGAGAAGUCUGCGGGUUCGAGUCCCGUAUGGAACG [A36U A45U C66U]	0.535

— the RNAGym collection of RNA variant scans (doi:10.1126/science.aae0568)
